Assay results published in ChEMBL document CHEMBL1138216, “Design and synthesis of novel derivatives of the muscarinic agonist tetra(ethylene glycol)(3-methoxy-1,2,5-thiadiazol-4-yl) [3-(1-methyl-1,2,5,6-tetrahydropyrid-3-yl)-1,2,5-thiadiazol-4-yl] ether (CDD-0304): effects of structural modifications on the binding and activity at muscarinic receptor …” (J Med Chem, 2006).
Activity calls are given as the source filed them. The rule behind the calls is not given here.

Tests used:
[1] = target: T1, Muscarinic acetylcholine receptor M3 (Homo sapiens, UniProt P20309); experiment: Antagonist activity at human M3 receptor assessed as inhibition of carbachol […]; details: read-out: pA2 (converted)
T1 sequence (P20309 whole entry): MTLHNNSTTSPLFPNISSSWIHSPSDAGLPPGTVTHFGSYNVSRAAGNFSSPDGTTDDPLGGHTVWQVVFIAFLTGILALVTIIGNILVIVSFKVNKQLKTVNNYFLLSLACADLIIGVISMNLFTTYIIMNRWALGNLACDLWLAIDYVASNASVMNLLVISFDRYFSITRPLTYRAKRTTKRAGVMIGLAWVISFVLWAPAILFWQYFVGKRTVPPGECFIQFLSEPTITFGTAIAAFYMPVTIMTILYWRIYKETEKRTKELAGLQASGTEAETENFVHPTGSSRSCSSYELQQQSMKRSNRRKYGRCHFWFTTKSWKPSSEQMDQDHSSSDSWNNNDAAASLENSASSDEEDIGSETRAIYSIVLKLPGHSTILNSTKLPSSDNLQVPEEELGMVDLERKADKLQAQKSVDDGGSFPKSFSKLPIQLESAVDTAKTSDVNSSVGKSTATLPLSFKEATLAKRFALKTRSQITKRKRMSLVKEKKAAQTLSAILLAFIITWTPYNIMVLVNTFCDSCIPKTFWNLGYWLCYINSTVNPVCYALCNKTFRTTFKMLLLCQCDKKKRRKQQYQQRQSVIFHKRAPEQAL

Rattus norvegicus [2] = experiment: Antipsychotic activity in Sprague-Dawley rat assessed as ability to reverse apomorphine effect on prepulse inhibition of the startle response at 1 mg/kg, sc; format: functional, organism-based; parameters: dose 1 mg/kg
In short: (§1)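 Male Sprague-Dawley rats, 250-300 g, habituated a day before. Drug in water or saline sc (1 mL/kg) 25 min, apomorphine 1.0 mg/kg 5 min pre-test; muscarinic agonists 0.1-3 mg/kg. Session of 15 each pulse-alone (120 dB, 100 ms) and pulse preceded 200 ms by 20 ms prepulse 12 dB above 70 dB background; 12 rats/group; %PPI calculated.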

Rattus norvegicus [3] = experiment: Antipsychotic activity in Sprague-Dawley rat assessed as ability to reverse apomorphine effect on prepulse inhibition of the startle response at 3 mg/kg, sc; format: functional, organism-based; parameters: dose 3 mg/kg; in short: as §1
[4] = target: T2, Muscarinic acetylcholine receptor M4 (Homo sapiens, UniProt P08173); experiment: Activity at human M4 receptor assessed as inhibition of forskolin-stimulated cAMP accumulation; format: functional
T2 sequence (P08173 whole entry): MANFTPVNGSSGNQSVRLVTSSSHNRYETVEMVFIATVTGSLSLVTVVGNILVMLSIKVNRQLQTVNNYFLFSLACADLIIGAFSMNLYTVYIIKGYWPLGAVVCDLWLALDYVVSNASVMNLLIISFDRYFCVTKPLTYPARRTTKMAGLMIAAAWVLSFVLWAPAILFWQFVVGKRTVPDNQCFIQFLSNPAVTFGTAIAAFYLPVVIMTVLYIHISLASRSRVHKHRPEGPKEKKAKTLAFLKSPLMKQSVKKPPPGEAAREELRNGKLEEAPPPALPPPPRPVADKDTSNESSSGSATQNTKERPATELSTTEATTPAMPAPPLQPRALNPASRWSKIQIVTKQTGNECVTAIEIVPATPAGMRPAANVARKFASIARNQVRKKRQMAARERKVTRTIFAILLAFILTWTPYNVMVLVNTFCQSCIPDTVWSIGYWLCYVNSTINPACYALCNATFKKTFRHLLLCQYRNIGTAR

[5] = target: T3, Muscarinic acetylcholine receptor M5 (Homo sapiens) (UniProt P08912); experiment: Agonist activity at human M5 receptor expressed in A9 L cells assessed as stimulation of phosphoinositide hydrolysis relative to carbachol; format: functional, cell-based; details: L929
T3 sequence (whole entry): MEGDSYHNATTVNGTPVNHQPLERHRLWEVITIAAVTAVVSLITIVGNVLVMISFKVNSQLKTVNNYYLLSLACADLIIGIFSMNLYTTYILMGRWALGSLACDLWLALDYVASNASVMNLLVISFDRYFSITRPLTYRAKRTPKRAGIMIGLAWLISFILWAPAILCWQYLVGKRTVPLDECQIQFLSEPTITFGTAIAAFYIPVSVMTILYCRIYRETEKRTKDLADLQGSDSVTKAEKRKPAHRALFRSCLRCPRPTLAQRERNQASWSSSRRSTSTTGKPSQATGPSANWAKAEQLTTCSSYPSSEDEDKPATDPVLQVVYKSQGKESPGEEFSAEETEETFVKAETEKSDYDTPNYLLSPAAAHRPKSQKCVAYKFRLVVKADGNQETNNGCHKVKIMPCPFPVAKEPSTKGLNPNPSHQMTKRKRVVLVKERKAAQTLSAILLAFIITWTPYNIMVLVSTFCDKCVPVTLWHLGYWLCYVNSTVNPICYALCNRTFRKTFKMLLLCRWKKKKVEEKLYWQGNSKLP
In short: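 A9 L cells stably expressing the receptor, seeded 24 h, labelled overnight with 10 µCi/mL [3H]inositol in inositol-free DMEM; ligands in HBSS with 10 mM LiCl, 20 mM HEPES, 37 °C, 1 h; formic acid extraction, inositol phosphates counted by SPA beads.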

[6] = target: T4, Muscarinic acetylcholine receptor M1 (Homo sapiens, UniProt P11229); experiment: Inhibition of [3H](R)-QNB binding to human M1 receptor expressed in A9 L cells; format: cell-based, A9L
T4 sequence (P11229 whole entry): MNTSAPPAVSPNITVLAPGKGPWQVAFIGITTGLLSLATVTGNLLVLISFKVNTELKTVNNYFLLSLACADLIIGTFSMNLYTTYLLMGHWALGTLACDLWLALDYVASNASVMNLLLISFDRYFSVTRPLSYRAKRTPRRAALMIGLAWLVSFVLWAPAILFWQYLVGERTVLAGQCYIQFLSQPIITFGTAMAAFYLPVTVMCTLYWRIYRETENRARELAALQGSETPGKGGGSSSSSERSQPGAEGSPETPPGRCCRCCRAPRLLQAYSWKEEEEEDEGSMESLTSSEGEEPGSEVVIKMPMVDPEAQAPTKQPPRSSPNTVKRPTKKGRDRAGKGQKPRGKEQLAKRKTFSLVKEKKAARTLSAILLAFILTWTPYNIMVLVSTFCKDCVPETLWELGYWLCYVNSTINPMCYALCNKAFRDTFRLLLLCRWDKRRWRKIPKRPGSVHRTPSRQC

[7] = target: T5, Muscarinic acetylcholine receptor M1/M5 chimeric protein (Homo sapiens, UniProt P08912+P11229); experiment: Inhibition of [3H](R)-QNB binding to human M1/M5(o3) chimeric receptor expressed in A9 L cells; format: cell-based, A9L
T5 sequence (P11229 whole entry): T4 sequence (P11229 whole entry)
T5 sequence (P08912 whole entry): T3 sequence (whole entry)

[8] = target: T5, Muscarinic acetylcholine receptor M1/M5 chimeric protein; experiment: Inhibition of [3H](R)-QNB binding to human M1/M5(o2o3) chimeric receptor expressed in A9 L cells; format: cell-based, A9L
[9] = target: Muscarinic acetylcholine receptor M1 (Homo sapiens, UniProt P11229, Q185E); format: functional, cell-based, L929
Chain of Muscarinic acetylcholine receptor M1 (Homo sapiens, UniProt P11229, Q185E) (P11229 whole entry Q185E): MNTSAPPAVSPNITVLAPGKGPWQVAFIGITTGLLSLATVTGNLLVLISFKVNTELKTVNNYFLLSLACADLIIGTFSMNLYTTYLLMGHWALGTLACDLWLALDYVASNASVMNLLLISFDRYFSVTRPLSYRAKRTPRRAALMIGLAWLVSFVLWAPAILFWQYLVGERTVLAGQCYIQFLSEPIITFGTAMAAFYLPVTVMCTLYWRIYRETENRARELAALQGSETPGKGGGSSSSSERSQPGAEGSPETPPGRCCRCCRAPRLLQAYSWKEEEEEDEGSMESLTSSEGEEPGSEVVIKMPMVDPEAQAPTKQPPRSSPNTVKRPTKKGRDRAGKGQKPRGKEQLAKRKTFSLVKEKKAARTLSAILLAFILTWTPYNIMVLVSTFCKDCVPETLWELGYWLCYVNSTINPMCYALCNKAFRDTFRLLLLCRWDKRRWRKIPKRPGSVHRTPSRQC

[10] = target: Muscarinic acetylcholine receptor M1 (Homo sapiens, UniProt P11229, E170K); format: functional, cell-based, L929
Chain of Muscarinic acetylcholine receptor M1 (Homo sapiens, UniProt P11229, E170K) (P11229 whole entry E170K): as the sequence (P11229 whole entry Q185E) above, with E170K, E185Q counted along it

[11] = target: T5, Muscarinic acetylcholine receptor M1/M5 chimeric protein; experiment: Inhibition of [3H](R)-QNB binding to human M1/M5(o2) chimeric receptor expressed in A9 L cells; format: cell-based, A9L
[12] = target: T5, Muscarinic acetylcholine receptor M1/M5 chimeric protein; experiment: Agonist activity at human M1/M5(o2) chimeric receptor expressed in A9 L cells assessed as stimulation of phosphoinositide hydrolysis; format: functional, cell-based, L929
[13] = target: T5, Muscarinic acetylcholine receptor M1/M5 chimeric protein; experiment: Agonist activity at human M1/M5(o3) chimeric receptor expressed in A9 L cells assessed as stimulation of phosphoinositide hydrolysis; format: functional, cell-based, L929
Rattus norvegicus [14] = experiment: Antipsychotic activity in sc dosed Sprague-Dawley rat assessed as ability to reverse apomorphine effect on prepulse inhibition of the startle response; format: functional, organism-based; in short: as §1
[15] = target: T1, Muscarinic acetylcholine receptor M3; experiment: Agonist activity at human M3 receptor expressed in A9 L cells assessed as stimulation of phosphoinositide hydrolysis; format: functional, cell-based, L929

SMILES | Kb [1] [nM] | Activity (Rattus norvegicus [2]) | Activity (Rattus norvegicus [3]) | IC50 [4] [nM] | Activity [5] | Ki [6] [nM] | Ki [7] [nM] | Ki [8] [nM] | EC50 [9] [nM] | EC50 [10] [nM] | Ki [11] [nM] | EC50 [12] [nM] | EC50 [13] [nM] | Activity (Rattus norvegicus [14]) | Smax [5] [%] | EC50 [15] [nM]
COc1nsnc1OCCOCCOCCOCCOc1nsnc1C1=CCCN(C)C1 | 158 | Active | Active | 12.6 | inactive | 50.1 | 126 | 316 | 251 | 2000 | 200 | 79.4 | 100 |  |  | 
CCCCCCOc1nsnc1C1=CCCN(C)C1 [XANOMELINE] |  |  |  |  |  |  |  |  |  |  |  |  |  | inactive | 43 | 25100
